{"source": "ChEMBL document CHEMBL4732017", "about": "“Discovery, affinity maturation and multimerization of small molecule ligands against human tyrosinase and tyrosinase-related protein 1” (RSC Med Chem, 2021)", "key": {"[1]": {"target": "T1, Tyrosinase (Homo sapiens) (UniProt P14679)", "T1 sequence (whole entry)": "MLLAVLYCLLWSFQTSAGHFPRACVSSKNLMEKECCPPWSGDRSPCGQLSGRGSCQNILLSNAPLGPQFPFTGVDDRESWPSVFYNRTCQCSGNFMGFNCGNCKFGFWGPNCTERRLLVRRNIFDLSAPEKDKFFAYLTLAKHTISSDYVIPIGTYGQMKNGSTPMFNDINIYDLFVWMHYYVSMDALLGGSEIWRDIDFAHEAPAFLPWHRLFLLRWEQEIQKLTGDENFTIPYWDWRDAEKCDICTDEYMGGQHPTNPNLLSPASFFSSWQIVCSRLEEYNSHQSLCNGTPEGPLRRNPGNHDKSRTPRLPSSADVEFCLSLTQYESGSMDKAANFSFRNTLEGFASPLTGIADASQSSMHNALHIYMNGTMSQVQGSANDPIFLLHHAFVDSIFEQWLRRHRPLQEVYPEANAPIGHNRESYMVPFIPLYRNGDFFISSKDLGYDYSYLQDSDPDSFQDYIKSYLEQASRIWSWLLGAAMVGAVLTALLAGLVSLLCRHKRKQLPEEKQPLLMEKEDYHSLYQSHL", "assay": "Binding affinity to human tyrosinase up to 100 uM by ELISA", "conditions": "dose microM <=100", "method_in_brief": "(§1)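 Wells are coated overnight at 4 °C with 100 nM hTYR or hTYRP1 in PBS and blocked with 4% milk-PBS for 30–45 min. A serial dilution of fluorescein-ligand conjugate is added for 45 min in the dark. Detection uses 200 nM anti-fluorescein IgG, then protein A-HRP (1:1000), each for 45 min with washes between. Absorbance is read at 450 and 620 nm, and values are fitted.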"}, "[2]": {"target": "5,6-dihydroxyindole-2-carboxylic acid oxidase (Homo sapiens) (UniProt P17643)", "sequence (P17643 whole entry, the tested form may be a part)": "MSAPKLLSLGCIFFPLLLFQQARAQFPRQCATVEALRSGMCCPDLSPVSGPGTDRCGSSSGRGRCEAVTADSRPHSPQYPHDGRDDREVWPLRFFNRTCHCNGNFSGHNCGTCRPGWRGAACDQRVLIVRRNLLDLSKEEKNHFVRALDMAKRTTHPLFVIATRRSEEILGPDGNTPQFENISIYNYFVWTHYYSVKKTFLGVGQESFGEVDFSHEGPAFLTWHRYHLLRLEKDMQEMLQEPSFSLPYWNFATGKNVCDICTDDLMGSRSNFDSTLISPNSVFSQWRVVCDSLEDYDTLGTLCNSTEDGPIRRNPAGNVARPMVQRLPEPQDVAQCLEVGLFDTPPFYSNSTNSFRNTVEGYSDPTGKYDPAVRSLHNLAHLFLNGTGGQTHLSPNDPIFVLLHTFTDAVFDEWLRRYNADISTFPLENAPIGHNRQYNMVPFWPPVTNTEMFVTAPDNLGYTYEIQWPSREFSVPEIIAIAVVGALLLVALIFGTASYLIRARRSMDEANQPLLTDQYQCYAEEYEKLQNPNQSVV", "assay": "Binding affinity to human tyrosinase related protein 1 up to 100 uM by ELISA", "conditions": "dose microM <=100", "method_in_brief": "as §1"}, "[3]": {"target": "T1, Tyrosinase (Homo sapiens)", "assay": "Binding affinity to human tyrosinase expressed in mouse B16F10 cells at 10 uM by fluorophore based flow cytometry assay", "conditions": "B16-F10"}, "[4]": {"target": "5,6-dihydroxyindole-2-carboxylic acid oxidase (Homo sapiens) (UniProt P17643)", "assay": "Binding affinity to human tyrosinase related protein 1 expressed in mouse B16F10 cells at 10 uM by fluorophore based flow cytometry assay", "conditions": "B16-F10"}, "[5]": {"target": "T1, Tyrosinase (Homo sapiens)", "assay": "Binding affinity to human tyrosinase at 50 uM at pH 6.8 by enzymatic assay", "method_in_brief": "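Human tyrosinase intramelanosomal domain (residues 19–456), 200 nM, with 1 mM L-DOPA and 4 mM MBTH in PBS pH 6.8 with 1% DMSO at 25 °C. Dopaquinone-MBTH absorbance at 490–510 nm is recorded over 10 min, in duplicate, and the OD–time slope is taken by linear regression. Single-point tests use a fixed 50 µM inhibitor. IC50 comes from fitting the slope against inhibitor concentration.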"}, "[6]": {"target": "5,6-dihydroxyindole-2-carboxylic acid oxidase (Homo sapiens) (UniProt P17643)", "assay": "Binding affinity to human tyrosinase related protein 1 up to 10 uM by fluorescence polarization analysis", "conditions": "dose microM <=10", "method_in_brief": "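hTYRP1 intramelanosomal domain (residues 25–471) is serially diluted 1:1 and incubated with 50 nM fluorescein-conjugated ligand in PBS pH 7.4. Fluorescence anisotropy is read in triplicate and anisotropy values are fitted against protein concentration.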"}}, "note": "Activity calls are given as the source filed them. The calls are words filed in the database; no cut-off is given here.", "data": [{"smiles": "N=C(N)NCCC[C@@H](NC(=O)[C@@H](CC(=O)O)NC(=O)CCCCn1cc(CCCC(=O)Nc2nc(-c3ccc(O)cc3O)cs2)nn1)C(=O)N[C@H](CC(=O)O)C(=O)NCCCCCC(=O)NC(CSC1CC(=O)N(c2ccc3c(c2)C(=O)OC32c3ccc(O)cc3Oc3cc(O)ccc32)C1=O)C(=O)O", "note": "(single isomer, unassigned)", "values": [{"measurement": "Activity", "setting": "[1]", "value": "Active"}, {"measurement": "Activity", "setting": "[2]", "value": "Active"}, {"measurement": "Activity", "setting": "[3]", "value": "Active"}, {"measurement": "Activity", "setting": "[4]", "value": "Active"}]}, {"smiles": "CN(C)c1ccc(CC(=O)N[C@H](CCC(N)=O)C(=O)N2CCCN(c3ccc(F)cc3)CC2)cc1", "values": [{"measurement": "Activity", "setting": "[5]", "value": "Active"}]}, {"smiles": "CN(C)c1ccc(CC(=O)N[C@H](CCC(N)=O)C(=O)NCc2ccccc2N2CCCC2)cc1", "values": [{"measurement": "Activity", "setting": "[5]", "value": "Active"}]}, {"smiles": "N=C(N)NCCC[C@@H](NC(=O)[C@@H](CC(=O)O)NC(=O)[C@H](CCCCNC(=O)CCCCCNC(=O)CCCCn1cc(CCCC(=O)Nc2nc(-c3ccc(O)cc3O)cs2)nn1)NC(=O)CCCCCNC(=O)CCCCn1cc(CCCC(=O)Nc2nc(-c3ccc(O)cc3O)cs2)nn1)C(=O)N[C@H](CC(=O)O)C(=O)NCCCCCC(=O)NC(CSC1CC(=O)N(c2ccc3c(c2)C(=O)OC32c3ccc(O)cc3Oc3cc(O)ccc32)C1=O)C(=O)O", "note": "(single isomer, unassigned)", "values": [{"measurement": "Activity", "setting": "[1]", "value": "Active"}, {"measurement": "Activity", "setting": "[2]", "value": "Active"}, {"measurement": "Activity", "setting": "[3]", "value": "Active"}, {"measurement": "Activity", "setting": "[4]", "value": "Active"}]}, {"smiles": "CN(C)c1ccc(CC(=O)N[C@@H](CCC(N)=O)C(=O)NCc2cccc(N3CCOCC3)c2)cc1", "values": [{"measurement": "Activity", "setting": "[5]", "value": "Active"}]}, {"smiles": "CN(C)c1ccc(CC(=O)N[C@H](CCC(=O)NCCCCC(NC(=S)Nc2cccc3c2C(=O)OC32c3ccc(O)cc3Oc3cc(O)ccc32)C(=O)O)C(=O)NCc2ccccc2N2CCCC2)cc1", "note": "(stereo not given in full)", "values": [{"measurement": "Activity", "setting": "[6]", "value": "Active"}]}, {"smiles": "CN(C)c1ccc(CC(=O)N[C@@H](CCC(=O)NCCCCC(NC(=S)Nc2cccc3c2C(=O)OC32c3ccc(O)cc3Oc3cc(O)ccc32)C(=O)O)C(=O)NCc2ccccc2N2CCCC2)cc1", "note": "(stereo not given in full)", "values": [{"measurement": "Activity", "setting": "[6]", "value": "Active"}]}, {"smiles": "CN(C)c1ccc(CC(=O)N[C@@H](CCC(N)=O)C(=O)N2CCCN(c3ccc(F)cc3)CC2)cc1", "values": [{"measurement": "Activity", "setting": "[5]", "value": "Active"}]}, {"smiles": "CN(C)c1ccc(CC(=O)N[C@H](CCC(N)=O)C(=O)NCc2cccc(N3CCOCC3)c2)cc1", "values": [{"measurement": "Activity", "setting": "[5]", "value": "Active"}]}, {"smiles": "CN(C)c1ccc(CC(=O)N[C@@H](CCC(N)=O)C(=O)NCc2ccccc2N2CCCC2)cc1", "values": [{"measurement": "Activity", "setting": "[5]", "value": "Active"}]}, {"smiles": "N=C(N)NCCC[C@@H](NC(=O)[C@@H](CC(=O)O)NC(=O)[C@H](CCCCNC(=O)[C@H](CCCCNC(=O)CCCCCNC(=O)CCCCn1cc(CCCC(=O)Nc2nc(-c3ccc(O)cc3O)cs2)nn1)NC(=O)CCCCCNC(=O)CCCCn1cc(CCCC(=O)Nc2nc(-c3ccc(O)cc3O)cs2)nn1)NC(=O)[C@H](CCCCNC(=O)CCCCCNC(=O)CCCCn1cc(CCCC(=O)Nc2nc(-c3ccc(O)cc3O)cs2)nn1)NC(=O)CCCCCNC(=O)CCCCn1cc(CCCC(=O)Nc2nc(-c3ccc(O)cc3O)cs2)nn1)C(=O)N[C@H](CC(=O)O)C(=O)NCCCCCC(=O)N[C@@H](CSC1CC(=O)N(c2ccc3c(c2)C(=O)OC32c3ccc(O)cc3Oc3cc(O)ccc32)C1=O)C(=O)O", "note": "(stereo not given in full)", "values": [{"measurement": "Activity", "setting": "[1]", "value": "Active"}, {"measurement": "Activity", "setting": "[2]", "value": "Active"}, {"measurement": "Activity", "setting": "[3]", "value": "Active"}, {"measurement": "Activity", "setting": "[4]", "value": "Active"}]}]}
